Results: ChEMBL document CHEMBL3797198, “Discovery of pyrazinone based compounds that potently inhibit the drug-resistant enzyme variant R155K of the hepatitis C virus NS3 protease” (Bioorg Med Chem, 2016)

Legend:
[1] = Inhibition of wild-type full-length HCV genotype 1a NS3 protease using Ac-DED(Edans)EEAbu-psi-[COO]ASK(Dabcyl)-NH2 as substrate by FRET assay; design: species or system Hepatitis C virus subtype 1a
In short: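 Full-length HCV NS3 (protease-helicase/NTPase), genotype 1a wild type, FRET protease assay. 1 nM enzyme preincubated 10 min at 30 °C in 50 mM HEPES pH 7.5 with 10 mM DTT. Inhibition taken from measured initial velocities, corrected for each compound's auto-fluorescence. That correction used the ratio of fluorescence with and without compound, measured at every tested concentration.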

[2] = Cytotoxicity against human HuH7 cells; format: cell-based, Huh-7
Hepatitis C virus = test: Antiviral activity against HCV infected in human HuH7 cells by cell based replicon assay; format: functional, organism-based, Hepacivirus hominis; conditions: Huh-7
In short: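 HCV replicon cell assay; EC50 given as the mean of two experiments.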

SMILES	Ki [1] [nM]	CC50 [2] [nM]	EC50 (Hepatitis C virus) [nM]
CC(C)(C)NC(=O)Nc1nc(Cl)c(Cc2ccccc2)n(CC(=O)O)c1=O	> 10000	–	–
CC(C)(C)NC(=O)Nc1nc(Cl)c(CCC2CCCCC2)n(CC(=O)Nc2ccccc2C(=O)O)c1=O	120	> 100000	49000
CC[C@H](C)[C@H](NC(=O)[C@H](CC(C)C)NC(=O)C(CC(C(=O)O)C(=O)O)NC(=O)[C@H](CC(=O)O)NC(C)=O)C(=O)N[C@@H](CC1CCCCC1)C(=O)N[C@@H](CS)C(=O)O (single isomer, unassigned)	91	–	–
CC(C)(C)NC(=O)Nc1nc(Cl)c(CCC2CCCCC2)n(CC(=O)Nc2ccc(CC(=O)NS(=O)(=O)c3ccc(C(F)(F)F)cc3)cc2)c1=O	140	–	–
CC(C)(C)NC(=O)Nc1nc(Cl)c(Cc2cccc3ccccc23)n(CC(=O)Nc2ccccc2S(=O)(=O)NC(=O)c2ccc(C(F)(F)F)cc2)c1=O	180	–	–
COC(=O)c1ccccc1NC(=O)Cn1c(CCC2CCCCC2)c(Cl)nc(NC(=O)NC(C)(C)C)c1=O	120	> 100000	22000
CC(C)(C)OC(=O)N[C@H]1CCCCC/C=C\[C@@H]2C[C@@]2(C(=O)NS(=O)(=O)C2CC2)NC(=O)[C@@H]2C[C@@H](OC(=O)N3Cc4cccc(F)c4C3)CN2C1=O [DANOPREVIR]	–	> 1000	11
CC(C)(C)NC(=O)Nc1nc(Cl)c(CCC2CCCCC2)n(CC(=O)NC2(C(=O)NS(=O)(=O)c3ccc(C(F)(F)F)cc3)CC(OCc3ccccc3)C2)c1=O (centres undefined)	70	–	–
CC(C)(C)NC(=O)Nc1nc(Cl)c(CCc2ccccc2)n(CC(=O)Nc2ccccc2S(=O)(=O)NC(=O)c2ccc(C(F)(F)F)cc2)c1=O	170	–	–
CC(C)(C)NC(=O)Nc1nc(Cl)c(Cc2cccc3ccccc23)n(CC(=O)Nc2cccc(S(=O)(=O)NC(=O)c3ccc(C(F)(F)F)cc3)c2)c1=O	190	–	–
CC(C)(C)NC(=O)Nc1nc(Cl)c(CCC2CCCCC2)n(CC(=O)Nc2cc(-c3cncnc3)ccc2C(=O)NS(=O)(=O)c2ccc(C(F)(F)F)cc2)c1=O	120	–	–
CCCC(NC(=O)[C@@H]1[C@H]2CCC[C@H]2CN1C(=O)[C@@H](NC(=O)[C@@H](NC(=O)c1cnccn1)C1CCCCC1)C(C)(C)C)C(=O)C(=O)NC1CC1 (some centres undefined)	15	> 1000	650
CC(C)(C)NC(=O)Nc1nc(Cl)c(CCC2CCCCC2)n(CC(=O)Nc2ccc(C(=O)NS(=O)(=O)c3ccc(C(F)(F)F)cc3)cc2)c1=O	260	–	–
CC(C)(C)NC(=O)Nc1nc(Cl)c(CCC2CCCCC2)n(CC(=O)Nc2cc(F)ccc2C(=O)NS(=O)(=O)c2ccc(C(F)(F)F)cc2)c1=O	110	38000	7300

Further lines, with some results ahead:

Ki [1] [nM]	SMILES	CC50 [2] [nM]	EC50 (Hepatitis C virus) [nM]
260	CN(C(=O)c1ccccc1NC(=O)Cn1c(CCC2CCCCC2)c(Cl)nc(NC(=O)NC(C)(C)C)c1=O)S(=O)(=O)c1ccc(C(F)(F)F)cc1	–	–
130	CC(C)(C)NC(=O)Nc1nc(Cl)c(CCC2CCCCC2)n(CC(=O)Nc2ccccc2C(=O)NS(=O)(=O)c2ccccc2C(F)(F)F)c1=O	–	–
150	CC(C)(C)NC(=O)Nc1nc(Cl)c(Cc2ccccc2)n(CC(=O)NC2(C(=O)NS(=O)(=O)c3ccc(C(F)(F)F)cc3)CC(OCc3ccccc3)C2)c1=O (centres undefined)	–	–
230	CC(C)(C)NC(=O)Nc1nc(Cl)c(CCC2CCCCC2)n(CC(=O)Nc2ccccc2C(=O)NS(=O)(=O)c2cccc(C(F)(F)F)c2)c1=O	–	–
150	CC(C)(C)NC(=O)Nc1nc(Cl)c(CCC2CCCCC2)n(CC(=O)Nc2cc(Br)ccc2C(=O)NS(=O)(=O)c2ccc(C(F)(F)F)cc2)c1=O	–	–
120	Cc1ccc(S(=O)(=O)NC(=O)c2ccccc2NC(=O)Cn2c(CCC3CCCCC3)c(Cl)nc(NC(=O)NC(C)(C)C)c2=O)cc1	–	–
170	CC(C)(C)NC(=O)Nc1nc(Cl)c(CCC2CCCCC2)n(CC(=O)Nc2cccc(C(=O)NS(=O)(=O)c3ccc(C(F)(F)F)cc3)c2)c1=O	–	–
450	CC(C)(C)NC(=O)Nc1ncc(Cc2ccccc2)n(CC(=O)NC2(C(=O)NS(=O)(=O)c3ccc(C(F)(F)F)cc3)CC(O)C2)c1=O (centres undefined)	–	–
100	CC(C)(C)NC(=O)Nc1nc(Cl)c(CCC2CCCCC2)n(CC(=O)Nc2cc(C(=O)NS(=O)(=O)c3ccc(C(F)(F)F)cc3)cc(C(F)(F)F)c2)c1=O	–	–
170	CC(C)(C)NC(=O)Nc1nc(Cl)c(Cc2cccc3ccccc23)n(CC(=O)Nc2ccc(S(=O)(=O)NC(=O)c3ccc(C(F)(F)F)cc3)cc2)c1=O	–	–
120	C=Cc1ccc(C(=O)NS(=O)(=O)c2ccc(C(F)(F)F)cc2)c(NC(=O)Cn2c(CCC3CCCCC3)c(Cl)nc(NC(=O)NC(C)(C)C)c2=O)c1	–	–
